Measured values reported in ChEMBL document CHEMBL2413046, “Analogs of iso-azepinomycin as potential transition-state analog inhibitors of guanase: synthesis, biochemical screening, and structure-activity correlations of various selectively substituted imidazo[4,5-e][1,4]diazepines” (Bioorg Med Chem, 2013).

test: Inhibition of rabbit liver guanase assessed as inhibition of guanine hydrolysis by Lineweaver-Burk plot method; design: species or system Oryctolagus cuniculus
In short: (§1)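 Rabbit liver guanase (ammonium sulfate suspension, diluted to 0.1278 U/mL; 0.0077 units per assay) in 0.05 M Tris-HCl pH 7.4, 25°C, 1.0 mL final volume. Guanine 5–40 µM (5–6 levels) at fixed inhibitor 10, 20 or 30 µM (DMSO or methanol stocks). Initial rate from absorbance decrease at 245 nm, mean of two data sets; Ki from Lineweaver-Burk plots.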

SMILES	Ki
COC1CNC(=O)c2nc[nH]c2N1Cc1ccccc1 (stereo unspecified)	8.8 µM
O=C1NC(O)CNc2nc[nH]c21 (stereo unspecified) [AZEPINOMYCIN]	2.5 µM
COC1CNC(=O)c2ncn(Cc3ccc(F)cc3)c2N1 (stereo unspecified)	39.7 µM
COc1ccc(Cn2cnc3c2C(=O)NCC(OC)N3)cc1 (stereo unspecified)	47.5 µM
COc1ccc(Cn2cnc3c2C(=O)NCC(OC)N3Cc2ccccc2)cc1 (stereo unspecified)	26.5 µM
CCOC1CNC(=O)c2ncn(Cc3ccc(OC)cc3)c2N1 (stereo unspecified)	33.4 µM
CCOC1CNC(=O)c2c(ncn2Cc2ccc(OC)cc2)N1Cc1ccccc1 (stereo unspecified)	43.8 µM
COc1ccc(Cn2cnc3c2NC(OC)CNC3=O)cc1 (stereo unspecified)	21 µM

test: Competitive reversible inhibition of rabbit liver guanase assessed as inhibition of guanine hydrolysis by Lineweaver-Burk plot method; design: species or system Oryctolagus cuniculus; in short: as §1

SMILES	Ki
CCCCOC1CNC(=O)c2ncn(Cc3ccccc3)c2N1 (stereo unspecified)	54 µM
COC1CNC(=O)c2ncn(Cc3ccccc3)c2N1 (stereo unspecified)	40 µM
CCOC1CNC(=O)c2ncn(Cc3ccccc3)c2N1 (stereo unspecified)	47 µM
